Results taken from ChEMBL document CHEMBL1130289, “Polyanion inhibitors of human immunodeficiency virus and other viruses. 5. Telomerized anionic surfactants derived from amino acids” (J Med Chem, 1997).

What was measured:
[1] = system: Human immunodeficiency virus 1; assay: Inhibitory concentration required to inhibit HIV-induced cytopathicity in CEM-4 cells by 50% based in the MTT assay; format: functional, organism-based; conditions: Human immunodeficiency virus 1, CEM-4
[2] = system: CEM-4; assay: Cytotoxic concentration required to reduce the viability of uninfected cells by 50% after 5 days of incubation in the presence on CEM-4 cells.; format: functional; conditions: Homo sapiens, CEM-4, 120 h
Outline: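 Uninfected CEM-4 cells were incubated with compound for 5 days. CC50 is the concentration that reduced viability by 50%. Values average at least two separate experiments.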

[3] = system: Tacaribe virus; assay: Concentration required to inhibit Tacaribe induced cytopathicity in Vero cells by 50%; format: functional, cell-based; conditions: Mammarenavirus tacaribeense
[4] = system: Human immunodeficiency virus 1; assay: Inhibitory concentration required to inhibit HIV-induced cytopathicity in CEM-4 cells by 50% based in the MTT assay; Not active; format: functional, organism-based
[5] = system: Human immunodeficiency virus 2; assay: Concentration required to inhibit HIV-2 induced cytopathicity in MT-4 cells by 50%; format: functional, organism-based; conditions: Human immunodeficiency virus 2, MT4
Outline: (§1)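 MT-4 cells were infected with HIV-1 (strain HTLV-IIIB/LAI) or HIV-2 (strain LAV-2 ROD) and exposed to compound. IC50 is the concentration that inhibited HIV-induced cytopathicity by 50%. Values are means of two separate experiments.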

[6] = system: Poliovirus 1; assay: Concentration required to inhibit Polio-1 induced cytopathicity in HeLa cells by 50%; format: functional, organism-based; conditions: Enterovirus C
[7] = system: Semliki Forest virus; assay: Concentration required to inhibit forest induced cytopathicity in Vero cells by 50%; format: functional, organism-based
Outline: (§2)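 Virus was added to the cell monolayers in the presence of compound. Incubation continued until the viral cytopathic effect was scored. IC50 is the concentration that reduced virus-induced cytopathicity by 50%.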

[8] = system: Human betaherpesvirus 5; assay: Concentration required to inhibit HCMV(Davis) induced cytopathicity in HEL cells by 50%; format: functional, organism-based; conditions: Human betaherpesvirus 5, HEL; outline: as §2
[9] = system: Human respirovirus 3; assay: Concentration required to inhibit parainfluenza-3 induced cytopathicity in Vero cells by 50%; format: functional, organism-based; conditions: Human respirovirus 3, Vero; outline: as §2
[10] = system: Human immunodeficiency virus 1; assay: Concentration required to inhibit HIV-1 induced cytopathicity in MT-4 cells by 50%; format: functional, organism-based; conditions: Human immunodeficiency virus 1, MT4; outline: as §1
[11] = system: Mammalian orthoreovirus 1; assay: Concentration required to inhibit reovirus-1 induced cytopathicity in Vero cells by 50%; format: functional, organism-based; conditions: Mammalian orthoreovirus 1, Vero; outline: as §2
[12] = system: Vesicular stomatitis virus; assay: Concentration required to inhibit vesicular stomatitis induced cytopathicity in E6SM cells by 50%; format: functional, organism-based
[13] = system: HeLa; assay: Minimum cytotoxic concentration required to cause a microscopically detectable alteration of normal cell morphology in HeLa cells; format: functional, Homo sapiens
Outline: (§3)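 Uninfected E6SM, HeLa or Vero cells were exposed to compound and examined by microscopy. MCC is the lowest concentration causing a detectable alteration of normal cell morphology.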

[14] = system: Human alphaherpesvirus 2; assay: Concentration required to inhibit HSV-2(G) induced cytopathicity in E6SM cells by 50%; conditions: Human alphaherpesvirus 2, E6SM
[15] = system: Human immunodeficiency virus 1; assay: Concentration required to inhibit by 50% syncytium formation between MOLT-4 cells and HIV-1(IIIB); format: functional, organism-based; conditions: Human immunodeficiency virus 1, MOLT-4
Outline: (§4)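 Uninfected MOLT-4 cells were co-cultured with HUT-78 cells chronically infected with HIV-1 (IIIB) or HIV-2 (ROD), in the presence of compound. The end point was syncytium formation, and IC50 is the concentration giving 50% inhibition. Values are means of two separate experiments.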

[16] = system: Human alphaherpesvirus 1; assay: Concentration required to inhibit HSV-1 TK-(B2006) induced cytopathicity in E6SM cells by 50%; conditions: Human alphaherpesvirus 1, E6SM
[17] = system: E6SM; assay: Minimum cytotoxic concentration required to cause a microscopically detectable alteration of normal cell morphology in E6SM cells; format: functional, Homo sapiens; outline: as §3
[18] = system: Human alphaherpesvirus 1; assay: Concentration required to inhibit HSV-1(KOS) induced cytopathicity in E6SM cells by 50%; conditions: Human alphaherpesvirus 1, E6SM
[19] = system: Junin virus; assay: Concentration required to inhibit Junin induced cytopathicity in Vero cells by 50%; format: functional, organism-based; conditions: Mammarenavirus juninense
[20] = system: Coxsackievirus; assay: Concentration required to inhibit Coxsackie induced cytopathicity in HeLa cells by 50%; format: functional, organism-based; outline: as §2
[21] = system: HEL; assay: Minimum cytotoxic concentration required to cause a microscopically detectable alteration of normal cell morphology in HEL cells; format: functional, Homo sapiens
[22] = system: Human immunodeficiency virus 2; assay: Concentration required to inhibit by 50% syncytium formation between MOLT-4 cells and HIV-2 (ROD) infected HUT-78 cells; format: functional, organism-based; conditions: Human immunodeficiency virus 2, MOLT-4; outline: as §4
[23] = system: Human betaherpesvirus 5; assay: Concentration required to inhibit HCMV(AD169) induced cytopathicity in HEL cells by 50%; format: functional, organism-based; conditions: Human betaherpesvirus 5, HEL; outline: as §2
[24] = system: MT4; assay: Concentration required to reduce the viability of mock-infected MT-4 cells by 50%; format: functional; conditions: Homo sapiens
Outline: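 Mock-infected MT-4 cells were exposed to compound. CC50 is the concentration that reduced cell viability by 50%. Values are means of two separate experiments.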

[25] = system: Sindbis virus; assay: Concentration required to inhibit Sindbis induced cytopathicity in Vero cells by 50%; format: functional, organism-based; outline: as §2
[26] = system: Vaccinia virus; assay: Concentration required to inhibit Vaccinia induced cytopathicity in E6SM cells by 50%; format: functional, organism-based; conditions: Orthopoxvirus vaccinia
[27] = system: Vero; assay: Minimum cytotoxic concentration required to cause a microscopically detectable alteration of normal cell morphology in Vero cells; format: functional, Chlorocebus sabaeus; outline: as §3

CCCCCCCCCCCCSCCCCCCCCCCC(=O)N(CC)CCCCCCCCCCC(=O)NCC(=O)[O-].[Na+]
IC50 [1]: 120 µg/mL | CC50 [2]: > 100 µg/mL

CCCCCCCCCCCCSCCCCCCCCCCCCCCCCCCCCCCC(=O)NCCCCCCCCCCC(=O)[O-].[Na+]
IC50 [3]: > 50 µg/mL | IC50 [4]: Not Active | IC50 [5]: 69 µg/mL | IC50 [6]: > 200 µg/mL | IC50 [7]: > 100 µg/mL | IC50 [8]: > 50 µg/mL | IC50 [9]: > 100 µg/mL | IC50 [10]: 55 µg/mL | IC50 [11]: > 100 µg/mL | IC50 [12]: > 100 µg/mL | MMC [13]: >200 µg/mL | IC50 [14]: > 100 µg/mL | IC50 [15]: 150 µg/mL | IC50 [16]: > 100 µg/mL | MMC [17]: >200 µg/mL | IC50 [18]: > 100 µg/mL | IC50 [19]: > 50 µg/mL | IC50 [20]: > 200 µg/mL | MMC [21]: >50 µg/mL | CC50 [2]: 99 µg/mL | IC50 [22]: 150 µg/mL | IC50 [23]: > 50 µg/mL | CC50 [24]: > 250 µg/mL | IC50 [25]: > 100 µg/mL | IC50 [26]: > 100 µg/mL

CCCCCCCCCCCCSCCCCCCC(=O)NCCCCCCCCCCC(=O)NCCC(=O)[O-].[Na+]
IC50 [4]: Not Active | CC50 [2]: > 300 µg/mL

CCCCCCCCCCCCSCCCCCCCCCCCCCCCCCCCCCCCCCCCCCCCCCCCCCCCCCCCCCCCCCCCCCCCCCCCCC(=O)N(CC)CCCCCCCCCCC(=O)NCCC(=O)[O-].[Na+]
IC50 [4]: Not Active | CC50 [2]: > 100 µg/mL

CCCCCCCCCCCCSCCCCCCCCC(=O)N(CC)CCCCCCCCCCC(=O)[O-].[Na+]
IC50 [1]: 25 µg/mL | CC50 [2]: 100 µg/mL

CCCCCCCCCCCCSCCCCCCCCCCCCCCCCCCCCCCC(=O)N(CC)CCCCCCCCCCC(=O)[O-].[Na+]
IC50 [1]: 4 µg/mL | CC50 [2]: 50 µg/mL

CCCCCCCCCCCCSCCCCCCCCCCC(=O)N(CC)CCCCCCCCCCC(=O)NCCC(=O)[O-].[Na+]
IC50 [3]: > 50 µg/mL | IC50 [4]: Not Active | IC50 [5]: 30 µg/mL | IC50 [6]: > 200 µg/mL | IC50 [7]: > 200 µg/mL | IC50 [8]: 20 µg/mL | IC50 [9]: > 200 µg/mL | IC50 [10]: 13 µg/mL | IC50 [11]: > 200 µg/mL | IC50 [12]: > 200 µg/mL | MMC [13]: >200 µg/mL | IC50 [14]: 20 µg/mL | MMC [27]: >200 µg/mL | IC50 [15]: 30 µg/mL | IC50 [16]: 150 µg/mL | IC50 [18]: 70 µg/mL | IC50 [19]: > 50 µg/mL | IC50 [20]: > 200 µg/mL | MMC [21]: >50 µg/mL | CC50 [2]: 50 µg/mL | IC50 [22]: 30 µg/mL | IC50 [23]: 50 µg/mL | CC50 [24]: > 250 µg/mL | IC50 [25]: > 200 µg/mL | IC50 [26]: > 200 µg/mL

CCCCCCCCCCCCSCCCCCCCCCCCCCCCCCCCCCCCCCCCCCCCCCCCCCCCCC(=O)N(C)CCCCCCCCCCC(=O)[O-].[Na+]
IC50 [4]: Not Active | CC50 [2]: > 200 µg/mL

CCCCCCCCCCCCSCCCCCCCCCCCCCCCCCCCCCCCCCCCCCCC(=O)N(CC)CCCCCCCCCCC(=O)NCC(=O)[O-].[Na+]
IC50 [1]: 4 µg/mL | CC50 [2]: 80 µg/mL

CCCCCCCCCCCCSCCCCCCC(=O)N(CC)CCCCCCCCCCC(=O)NCC(=O)[O-].[Na+]
IC50 [4]: Not Active | CC50 [2]: 50 µg/mL

CCCCCCCCCCCCSCCCCCCCCCCCCCCC(=O)NCCCCCCCCCCC(=O)NC(CCC(=O)[O-])C(=O)O.[Na+] (stereo not drawn)
IC50 [1]: 12 µg/mL | CC50 [2]: > 100 µg/mL

CCCCCCCCCCCCSCCCCCCCCCCCCCCCCCCCCCCCCCCCCC(=O)NCCCCCCCCCCC(=O)NCC(=O)[O-].[Na+]
IC50 [1]: 194 µg/mL | CC50 [2]: > 300 µg/mL

CCCCCCCCCCCCSCCCCCCCCCCCCCCCCC(=O)NCCCCCCCCCCC(=O)NCCC(=O)[O-].[Na+]
IC50 [4]: Not Active | CC50 [2]: > 100 µg/mL

CCCCCCCCCCCCSCCCCCCCCCCCCCCCCCCCCC(=O)N(CC)CCCCCCCCCCC(=O)NC(CCC(=O)[O-])C(=O)O.[Na+] (stereo not drawn)
IC50 [1]: 46 µg/mL | CC50 [2]: > 300 µg/mL

CCCCCCCCCCCCSCCCCCCCCC(=O)NCCCCCCCCCCC(=O)[O-].[Na+]
IC50 [4]: Not Active | CC50 [2]: 29 µg/mL

CCCCCCCCCCCCSCCCCCCC(=O)NCCCCCCCCCCC(=O)NCC(=O)[O-].[Na+]
IC50 [4]: Not Active | CC50 [2]: 118 µg/mL

CCCCCCCCCCCCSCCCCC(=O)NCCCCCCCCCCC(=O)NC(CCC(=O)[O-])C(=O)O.[Na+] (stereo not drawn)
IC50 [4]: Not Active | CC50 [2]: > 100 µg/mL

CCCCCCCCCCCCSCCCCCCC(=O)N(CC)CCCCCCCCCCC(=O)NC(CCC(=O)[O-])C(=O)O.[Na+] (stereo not drawn)
IC50 [1]: 21 µg/mL | CC50 [2]: > 100 µg/mL

CCCCCCCCCCCCSCCCCCCCCCCCCCCCCCCCCCCCCCCCCCCCCCCCCCCCCCCCCCCCCCCCCCCCCCCCCCCCCCCCCCCCCCCCCCCCCC(=O)N(CC)CCCCCCCCCCC(=O)[O-].[Na+]
IC50 [1]: 5 µg/mL | CC50 [2]: 30 µg/mL

CCCCCCCCCCCCSCCCCCCCCCCCCCCCCCCC(=O)N(C)CCCCCCCCCCC(=O)[O-].[Na+]
IC50 [4]: Not Active | CC50 [2]: > 200 µg/mL

CCCCCCCCCCCCSCCCCCCCCCCC(=O)NCCCCCCCCCCC(=O)NC(CCC(=O)[O-])C(=O)O.[Na+] (stereo not drawn)
IC50 [1]: 11 µg/mL | CC50 [2]: > 100 µg/mL

CCCCCCCCCCCCSCCCCCCCCCCCCCCCCCCCCCCCCCCC(=O)N(C)CCCCCCCCCCC(=O)[O-].[Na+]
IC50 [4]: Not Active | CC50 [2]: > 200 µg/mL

CCCCCCCCCCCCSCCCCCCCCCCCCCCCCC(=O)N(CC)CCCCCCCCCCC(=O)NCCC(=O)[O-].[Na+]
IC50 [4]: Not Active | CC50 [2]: > 100 µg/mL

CCCCCCCCCCCCSCCCCCCCCCCCCCCCCCCCCCCCCCCCCCCC(=O)NCCCCCCCCCCC(=O)NC(CCC(=O)[O-])C(=O)O.[Na+] (stereo not drawn)
IC50 [1]: 15 µg/mL | CC50 [2]: > 100 µg/mL

CCCCCCCCCCCCSCCCCCCCCCCCCCCCCCCCCCCCCCCCCCCCCCCC(=O)N(CC)CCCCCCCCCCC(=O)NC(CCC(=O)[O-])C(=O)O.[Na+] (stereo not drawn)
IC50 [1]: 25 µg/mL | CC50 [2]: > 300 µg/mL

CCCCCCCCCCCCSCCCCCCCCCCCCCCC(=O)NCCCCCCCCCCC(=O)NCC(=O)[O-].[Na+]
IC50 [1]: 15 µg/mL | CC50 [2]: > 300 µg/mL
